The source of these data is ChEMBL document CHEMBL5316336, “Development of Human Carbonic Anhydrase II Heterobifunctional Degraders” (J Med Chem, 2023).

Usually EC50 stands for the concentration that produces a half-maximal response.

Activity calls are given as the source filed them. The rule behind the calls is not given here.

Format in all cases: cell-based
Experiment [1] concerns the target Carbonic anhydrase 2 (Homo sapiens) (UniProt P00918). Kind of experiment: Induction of in carbonic anhydrase-2 HEK293 cells assessed as degradation of carbonic anhydrase-2 at 5 uM measured after 24 hrs by Western blot analysis. The method, boiled down:
(§1)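 HEK293 cells (DMEM, 10% FBS, 37 °C, 5% CO2) plated at 2 × 10⁶/well, dosed in DMSO (0.5% final) 24 h before lysis at ~90% confluency. 30–50 μg lysate protein on SDS-PAGE, blotted with anti-hCAII and anti-β-actin, Cy5 secondary. hCAII/β-actin ratio normalized to DMSO wells, as % DMSO.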
Background: Immunoblotting shows a protein as a band on a membrane.

In experiment [2] the target is T1, Protein cereblon/Carbonic anhydrase 2 (Homo sapiens, UniProt P00918+Q96SW2). In words: Protac activity at CRBN/CA-2 in HEK293 cells assessed as degradation of carbonic anhydrase-2 at 50 pM measured after 24 hrs by Western blot analysis. The method, boiled down:
as §1

Experiment [3] addresses T1, Protein cereblon/Carbonic anhydrase 2. Kind of experiment: Protac activity at CRBN/CA-2 in HEK293 cells assessed as degradation of carbonic anhydrase-2 at 50 nM by Western blot analysis. To be noted: time lower 0.0 hrs, time upper […]. The method, boiled down:
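HEK293 cells given 50 nM compound for 0–48 h time course; hCAII abundance by Western blot, hCAII/β-actin normalized to DMSO vehicle.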

Experiment [4] shares this target. Kind of experiment: Protac activity at CRBN/CA-2 in HEK293 cells assessed as degradation of carbonic anhydrase-2 at 50 nM preincubated for 1 hr with acetazolamide followed by compound addition and measured after 6 hrs by Western blot analysis.
The target is the same in experiment [5]. In words: Protac activity at CRBN/CA-2 in HEK293 cells assessed as degradation of carbonic anhydrase-2 at 50 nM preincubated for 1 hr with lenalidomide followed by compound addition and measured after 6 hrs by Western blot analysis.
The target is the same in experiment [6]. In words: Protac activity at CRBN/CA-2 in HEK293 cells assessed as degradation of carbonic anhydrase-2 at 50 nM preincubated for 1 hr with MG-132 followed by compound addition and measured after 6 hrs by Western blot analysis. The gist of the method: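 HEK293 cells pretreated 1 h with MG-132 at 1 μM, then 50 nM compound for 6 h; hCAII by Western blot, hCAII/β-actin relative to DMSO controls.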

Experiment [7] shares this target. Kind of experiment: Protac activity at CRBN/CA-2 in HEK293 cells assessed as degradation of carbonic anhydrase-2 measured after 24 hrs by Western blot analysis. To be noted: dose <= 15.0 µM. The method, boiled down:
(§2)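 Nine-point dose response, 5 pM to 15 μM, in HEK293 cells for 24 h before lysis, three biological replicates; Western blot with hCAII normalized to β-actin and DMSO vehicle. DC50 (95% CI) and DMax from least-squares sigmoidal fit of concentrations below the hook region; log(inhibitor) vs response, three-parameter fit.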

Experiment [8] shares this target. In words: Protac activity at CRBN/CA-2 in HEK293 cells assessed as degradation of carbonic anhydrase-2. The method, boiled down:
as §2

The target is the same in experiment [9]. In words: Protac activity at CRBN/CA-2 in HEK293 cells assessed as degradation of carbonic anhydrase-2 at 15 uM measured after 24 hrs by Western blot analysis relative to control. The method, boiled down: as §1

For `CS(=O)(=O)c1ccc(C(=O)NCCCOCCOCCOCCCNc2cccc3c2C(=O)N(C2CCC(=O)NC2=O)C3=O)cc1` (stereo not given), the result in experiment [1] was inactive.

With `CS(=O)(=O)c1ccc(C(=O)NCCCOCCCCOCCCNc2cccc3c2C(=O)N(C2CCC(=O)NC2=O)C3=O)cc1` (stereo not given), the outcome in [1] was inactive.

`NS(=O)(=O)c1ccc(C(=O)NCCCCCCCCCCCCNc2cccc3c2C(=O)N(C2CCC(=O)NC2=O)C3=O)cc1` (stereo not given): the result in experiment [2] was Active. In experiment [3], the Activity entry is “Dose-Dependent Effect”. Also, the result in experiment [4], in experiment [5] and in experiment [6] was inactive.

Turning to `NS(=O)(=O)c1ccc(C(=O)NCCCOCCOCCOCCCNc2cccc3c2C(=O)N(C2CCC(=O)NC2=O)C3=O)cc1` (stereo not given), the Activity entry in [7] is “Dose-Dependent Effect”; in [9], 100%. Moreover, the EC50 in [8] was 245 nM.

In the case of `NS(=O)(=O)c1ccc(C(=O)NCCCOCCCCOCCCNc2cccc3c2C(=O)N(C2CCC(=O)NC2=O)C3=O)cc1` (stereo not given), the Activity result in experiment [7] was “Dose-Dependent Effect”; in experiment [9] it was 100%. For the same compound, the EC50 in experiment [8] was 5 nM.

With `CN1C(=O)CCC(N2C(=O)c3cccc(NCCCOCCCCOCCCNC(=O)c4ccc(S(N)(=O)=O)cc4)c3C2=O)C1=O` (stereo not given), the outcome in experiment [1] was inactive.

As to `CN1C(=O)CCC(N2C(=O)c3cccc(NCCCOCCOCCOCCCNC(=O)c4ccc(S(N)(=O)=O)cc4)c3C2=O)C1=O` (stereo not given), the outcome in experiment [1] was inactive.
